This is a sample that favours compounds with a hit; in the whole collection about 4.8% have one here.
APP 5UTR inh = APP translation inhibition; SH-SY5Y APP 5'UTR-luciferase reporter, luminescence; inhibition, % at 2 µM; hit rate 0.82% among 190,000; AID 1285;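 active means inhibition above a set limit, derived from the sample mean plus 3 SD, cut at about 45% in these data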
FLuc act counter = firefly luciferase counter-screen for stimulation assays. P08659. ATPlite luciferase biochemical, luminescence, 10 min; 0 = ATP-free wells, 1 = DMSO control. activation factor at 10 µM. 200,000 tested, under 10 active. AID 1027;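 active means luciferase activation factor, scaled between plate controls, of at least 2 with compound at 10 µM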
Target sequence (P08659 whole entry, looked up): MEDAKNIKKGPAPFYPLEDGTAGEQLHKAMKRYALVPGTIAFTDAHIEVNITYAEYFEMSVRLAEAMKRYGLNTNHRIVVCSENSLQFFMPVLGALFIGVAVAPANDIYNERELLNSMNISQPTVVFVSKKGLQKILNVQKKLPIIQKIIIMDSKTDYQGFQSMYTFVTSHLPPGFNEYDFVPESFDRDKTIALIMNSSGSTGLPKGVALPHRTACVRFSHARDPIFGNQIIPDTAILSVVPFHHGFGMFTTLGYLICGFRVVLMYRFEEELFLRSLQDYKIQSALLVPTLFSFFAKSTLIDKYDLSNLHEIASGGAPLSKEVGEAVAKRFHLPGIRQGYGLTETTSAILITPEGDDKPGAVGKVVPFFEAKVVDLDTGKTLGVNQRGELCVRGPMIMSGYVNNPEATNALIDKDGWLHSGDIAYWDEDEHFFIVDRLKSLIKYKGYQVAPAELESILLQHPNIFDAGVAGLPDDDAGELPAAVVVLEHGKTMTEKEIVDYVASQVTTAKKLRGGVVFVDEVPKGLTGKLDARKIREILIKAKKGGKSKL
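Material: Luciferase/luciferin reagent mix | Doses: Test compounds dosed from 2 mM stocks in 100% DMSO | Timing: 10 min incubation after luciferase reagent addition, room temperature | Measured by: Luminescence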
STAT1 act = STAT1 signaling activation | NIH 3T3 STAT1-luciferase reporter, IFN-gamma, luminescence; 100% = IFN-gamma alone, no compound | activation (% of control), % at 5.5 µM | hit rate 2.6% among 200,000 | AID 932;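 active means activation above the screen-wide mean activation plus 3 SD, cut at about 130% in these data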
NF-kB expr up = compounds increasing NF-kB expression in human neuronal cells. fold change at 12.5 µM. NF-kB reporter expression; hits give high values. hit rate 1.6% among 190,000; in the data active means fold change above about 3.3
FLuc inhib CS = counter-screen for luciferase assay inhibitors: firefly luciferase inhibition; P08659; ATPLite firefly luciferase biochemical luminescence, 10 min; inhibition, % at 10 µM; hit rate 1.5% among 200,000; AID 1006;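 active means inhibition above about 50% when tested at 10 µM, limit read from the data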
APP 5'UTR act = APP 5'UTR luciferase reporter activation. SH-SY5Y APP 5'UTR luciferase reporter, luminescence; zero percent = DMSO vehicle wells. activation, % at 2 µM. hit rate 1% among 190,000. AID 1276;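 active means activation above a set limit, based on mean plus 3 SD of controls, cut at about 140% in these data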
Of the large screens only hits and unclear results are named; the others gave an inactive call.

COC(=O)c1cc(NC(=O)/C=C/c2ccccc2)ccc1O	STAT1 act 133.2
Cc1ccc(-c2nnc(-c3ccc(Br)cc3)o2)o1	NF-kB expr up 3.8
COc1cccc(-c2nc3ccc([N+](=O)[O-])cc3o2)c1	STAT1 act 136, NF-kB expr up 3.4, APP 5'UTR act 144
CCN(CC)c1ccc(NC(=O)/C=C\c2ccccc2Cl)cc1	none
CCN(CC)c1ccc(NC(=O)CSc2nc3ccccc3c(=O)n2-c2cc(S(=O)(=O)N(C)C)ccc2C)cc1	none
Cc1ccc2nc(=O)c(NNc3ccccc3)cnc2c1	STAT1 act 139.4
COc1cccc(Nc2ccc(C(=O)O)cc2[N+](=O)[O-])c1	none
Cc1sc2ncnc(N/N=C/c3ccc(O)cc3)c2c1C	none
C/C(CC(=O)Nc1ccc(Cl)c(Cl)c1)=N\NC(=O)C(=O)N1CCCCC1	none
Cc1nc2cc(NC(=O)CCS(=O)(=O)c3ccccc3)ccc2s1	STAT1 act 150
CC(C)(C)c1ccc(C(=O)CS(=O)(=O)c2ccccc2)cc1	FLuc inhib CS 54, APP 5'UTR act 140
O=C(Nc1ccc(S(=O)(=O)Nc2ncccn2)cc1)c1cccnc1	STAT1 act 134
COc1cccc(NC(=O)c2ccc(NC(=O)C(C)(C)C)cc2)c1	STAT1 act 136
Cc1nc2c(Cl)cc(Cl)cc2[nH]1	none
Cn1c(CNC(=O)c2cccs2)nnc1SCC(=O)Nc1ccccc1	none
c1ccc2sc(SCc3ccc(-c4nnco4)cc3)nc2c1	NF-kB expr up 4.2
COc1ccc(/C=N/c2c(-c3ccco3)nc3ccccn23)cc1OC	FLuc inhib CS 80
Cc1cc(NC(=O)/C=C/c2ccccc2Cl)n(-c2nc3ccccc3[nH]2)n1	FLuc inhib CS 75.6
O=C(CNC(=O)c1cccc(F)c1)N/N=C/c1cc(Br)ccc1OC(=O)/C=C/c1ccco1	APP 5UTR inh 52.5
Cc1cc(Br)ccc1OCC(=O)NNC(=O)c1ccc(NC(=O)C2CC2)cc1	APP 5UTR inh 45.2
COC(=O)c1cn(NC(=O)C2CCC(C)CC2)c(=O)c2ccccc12 (configuration not stated)	none
COc1ccc(CNC(=O)Cn2cc3c(n2)CCCCC3)cc1	none
CC(C)COC(=O)c1ccc(NC(=O)C2C3CCC(C3)C2C(=O)O)cc1 (configuration not stated)	STAT1 act 143
O=C(Nc1nc2ccccc2[nH]1)c1ccc([N+](=O)[O-])cc1	FLuc inhib CS 51, APP 5'UTR act 190
Cc1ccc(C(=O)/C=C/c2cn(CN3CCN(C)CC3)c3ccccc23)cc1	NF-kB expr up 7.3
CN=CC1=C(O)C(C(=O)OC)C(C)(C)CC1=O (configuration not stated)	none
COc1ccc(-n2nc3ccccc3n2)cc1	none
CC(=O)c1cnc(-c2cccc(Cl)c2)s1	none
NS(=O)(=O)c1ccc(N/C=C/C(=O)c2ccc(Br)cc2)cc1	STAT1 act 143
COc1cc(C(=O)Nc2nc3ccccc3[nH]2)cc(OC)c1OC	none
CC1=NN(C(N)=S)C(=O)C1N=Nc1ccccc1C (configuration not stated)	none
Cc1cccc(OCCCC(=O)Nc2ccc(N(C)C)cc2)c1	STAT1 act 145
O=C(Nc1cccc(NC(=O)c2ccc(-c3ccc(Br)cc3)o2)c1)c1ccco1	none
Cc1ccccc1C1=N/C(=C/c2cccs2)C(=O)O1	FLuc inhib CS 85
N/C(=N\NC(=O)c1sccc1OCc1ccc(Cl)cc1Cl)c1ccccn1	APP 5UTR inh 61.5
CCOC(=O)NC(=O)COC(=O)CCCSc1nc2ccccc2s1	none
CC1CCCC(NC(=O)CN(C)S(=O)(=O)c2cccc3cccnc23)C1C (configuration not stated)	none
COc1ccc(-c2nnc(NC(=O)C(C)C)s2)c(OC)c1	STAT1 act 133
CC12CCC(C(=O)Nc3ccccc3Cl)(C(Br)C1=O)C2(C)C (configuration not stated)	none
Cc1cc([N+](=O)[O-])ccc1-c1ccc(C2Nc3ccccc3C(=O)N2O)o1 (configuration not stated)	APP 5UTR inh 54
COc1ccc(-n2c(C)cc(/C=N/Nc3nnc(C)n3N)c2C)cc1	STAT1 act 131
COc1cccc(C(=O)Nc2nnc(C(C)C)s2)c1	STAT1 act 136.0, APP 5'UTR act 198.1 (no result: NF-kB expr up)
CN1CCN(c2ccc([N+](=O)[O-])cc2NC(=O)c2ccccc2Cl)CC1	none
Cc1ccc(NC(=O)c2cc(-n3cnnc3)ccc2Cl)cc1	none
CCN(C(=O)Cc1c(C(=O)O)n(C)c2ccccc12)c1ccc(F)cc1	none
CCCCN(C)C(=O)c1cc2cc3ccc(OC)cc3nc2s1	FLuc inhib CS 85, APP 5'UTR act 188
Cn1c(NC(=O)c2cc(Br)ccc2Cl)cc(=O)n(C)c1=O	none
O=C(NCCN1CCOCC1)c1ccc(N2CCCC2)c([N+](=O)[O-])c1	none
CCOCc1c(C(=O)OCC(=O)/C(C#N)=C(\C)N)oc2ccccc12	none
Clc1ccc(-n2nnc(-c3cccnc3Cl)n2)cc1Cl	STAT1 act 135.4, APP 5'UTR act 164.4
Cc1ccc(N(CC(=O)Nc2ccc(-c3nc4ccc(C)cc4s3)cc2)S(C)(=O)=O)cc1	STAT1 act 140
COc1ccc(-c2cc(N3C(=O)Nc4ccccc4N3O)n[nH]2)cc1	none
OCC1(Cc2ccccc2)CCCN(Cc2c[nH]c3ccccc23)C1 (configuration not stated)	none
COC(=O)CN1C(=O)S/C(=C/c2cc(C)n(C)c2C)C1=O	STAT1 act 130.4
Cc1nc(SCC(=O)Nc2cccnc2Cl)nc(C)c1C	none
O=C(N/N=C1\CCc2ccccc21)c1ccncc1	STAT1 act 129.7
COC(=O)c1c(N2C(=O)[C@H]3[C@@H](C2=O)[C@]2(C(=O)Nc4c(C)cccc42)N2CCC[C@@H]32)sc(C)c1C	none
OCCN1CCN(C(c2cccs2)c2ccc3cccnc3c2O)CC1 (configuration not stated)	none
O=C(N/N=C/c1cccs1)c1ccc2nc[nH]c2c1	none
CC1(C)Cc2nc3sc(C(=O)O)c(N)c3cc2CS1	none
Cc1cc(C)n2nc(CCCO)nc2n1	none
O=C(N/N=C/C(Br)=C\c1ccccc1)c1ccc2nc[nH]c2c1	APP 5UTR inh 82.8
CC(C)c1nnc(NC(=O)c2ccc(N3C(=O)CCC3=O)cc2)s1	STAT1 act 135.9
COc1ccc(C2=Nn3c(nnc3-c3ccncc3)SC2)cc1OC	none
Nc1ccc2nc(-c3cccnc3)[nH]c2c1	none (no result: APP 5UTR inh, APP 5'UTR act)
COc1ccc(N=C2S/C(=C\c3cc(C)n(C)c3C)C(=O)N2CC(C)C)cc1	none
CCC(=O)N1CCc2cc(Br)cc(S(=O)(=O)NCC3CCCN3CC)c21 (configuration not stated)	none
COc1cc(NC(=S)NC(=O)CC(C)C)ccc1NC(=O)c1cc2ccccc2o1	none
CCOc1cnc(-c2ccc(Cl)cc2)o1	STAT1 act 140
CCc1cc(C(=O)Nc2ccccc2)cs1	STAT1 act 134.8, NF-kB expr up 3.74
Cc1cccc2c1[nH]c1nc(N/N=C\c3ccco3)nnc12	none
COc1cc(/C=C2\CC/C(=C\c3cc(OC)c(O)c(OC)c3)C2=O)cc(OC)c1O	STAT1 act 131.9
Clc1ccc(OCc2nc3ccccc3[nH]2)cc1	STAT1 act 144.0, FLuc inhib CS 69.6, APP 5'UTR act 184.3 (no result: NF-kB expr up)
COC(=O)[C@@]1(Cc2ccc(F)cc2)[C@H]2c3cc(C(=O)N4CCCC4)n(CCc4c[nH]c5ccc(OC)cc45)c3C[C@H]2CN1C(=O)c1ccccc1	none

Screening results from PubChem BioAssay.
